ChEMBL document CHEMBL1667769, “Sodium [2'-[(cyclopropanecarbonyl-ethyl-amino)-methyl]-4'-(6-ethoxy-pyridin-3-yl)-6-methoxy-biphenyl-3-yl]-acetate (AM432): a potent, selective prostaglandin D2 receptor antagonist” (Bioorg Med Chem Lett, 2011)
pIC50: −log10 of the molar value. Activity calls are given as the source filed them. The calls are words filed in the database; no cut-off is given here.

Columns and labels:
[1] = biological target: T1, Prostaglandin D2 receptor 2 (Homo sapiens, UniProt Q9Y5Y4); assay: Displacement of [3H]PGD2 from human CRTh2 receptor expressed in 293 cells by liquid scintillation counting in presence of 0.2 % HSA; assay type: cell-based, HEK293
T1 sequence (Q9Y5Y4 whole entry): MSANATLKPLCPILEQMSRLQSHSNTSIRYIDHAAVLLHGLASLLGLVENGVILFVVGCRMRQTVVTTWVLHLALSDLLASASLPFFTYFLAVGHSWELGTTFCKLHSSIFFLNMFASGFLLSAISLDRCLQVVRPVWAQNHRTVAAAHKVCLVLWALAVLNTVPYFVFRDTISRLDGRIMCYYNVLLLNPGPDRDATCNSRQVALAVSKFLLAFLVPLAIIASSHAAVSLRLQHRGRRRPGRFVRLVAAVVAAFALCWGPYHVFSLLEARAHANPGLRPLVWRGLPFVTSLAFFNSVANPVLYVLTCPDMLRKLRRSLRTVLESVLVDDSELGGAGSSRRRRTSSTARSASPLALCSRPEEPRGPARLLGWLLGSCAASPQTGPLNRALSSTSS
Summary of the method: (§1)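 Membranes from 293 cells stably expressing human DP₂ incubated with [³H]-PGD₂ and increasing compound concentrations. Membranes harvested and washed; bound [³H]-PGD₂ counted. IC₅₀ taken as concentration giving 50% inhibition of binding. Run without and with 0.2% human serum albumin. Values averaged from three experiments (five for the lead).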

[2] = biological target: T1, Prostaglandin D2 receptor 2; assay: Displacement of [3H]PGD2 from human CRTh2 receptor expressed in 293 cells by liquid scintillation counting; assay type: cell-based, HEK293; summary of the method: as §1
Mus musculus [3] = assay: Antiinflammatory activity against cigarette smoke-induced lung inflammation in BALB/c mouse assessed as reduction in bronchoalveolar lavage fluid macrophages at 10 mg/kg, po for 2 days; assay type: functional, organism-based; set-up: dose 10 mg/kg
Summary of the method: (§2)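 Mice exposed to cigarette smoke. Oral dosing at 10 or 50 mg/kg, or 0.5% methylcellulose vehicle, on days −1 through 2. On day 3, euthanized by isoflurane inhalation, then bronchoalveolar lavage with differential counts of neutrophils, lymphocytes and macrophages.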

Cytochrome P450 2C19 = Cytochrome P450 2C19 (Homo sapiens, UniProt P33261); assay: Inhibition of human CYP2C19; assay type: ADME
Chain of Cytochrome P450 2C19 (P33261 whole entry): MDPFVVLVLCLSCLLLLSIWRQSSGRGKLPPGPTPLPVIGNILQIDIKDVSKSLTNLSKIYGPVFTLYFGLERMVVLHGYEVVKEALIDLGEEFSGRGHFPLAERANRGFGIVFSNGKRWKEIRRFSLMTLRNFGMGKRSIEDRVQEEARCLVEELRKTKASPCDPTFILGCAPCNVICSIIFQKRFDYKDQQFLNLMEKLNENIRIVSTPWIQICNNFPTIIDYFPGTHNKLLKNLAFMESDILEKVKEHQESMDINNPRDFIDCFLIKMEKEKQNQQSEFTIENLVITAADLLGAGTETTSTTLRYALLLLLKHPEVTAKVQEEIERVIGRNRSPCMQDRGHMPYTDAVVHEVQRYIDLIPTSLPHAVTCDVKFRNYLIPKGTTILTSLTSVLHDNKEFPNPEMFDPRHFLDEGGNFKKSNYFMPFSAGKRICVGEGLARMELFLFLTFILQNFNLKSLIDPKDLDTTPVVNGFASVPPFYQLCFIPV

Mus musculus [4] = assay: Antiinflammatory activity against cigarette smoke-induced lung inflammation in BALB/c mouse assessed as reduction in bronchoalveolar lavage fluid neutrophils at 10 mg/kg, po for 2 days; assay type: functional, organism-based; set-up: dose 10 mg/kg; summary of the method: as §2
Prostacyclin receptor = Prostacyclin receptor (Homo sapiens, UniProt P43119); assay: Displacement of [3H]iloprost from IP receptor in human 293 cell membrane; assay type: cell membranes
Chain of Prostacyclin receptor (P43119 whole entry): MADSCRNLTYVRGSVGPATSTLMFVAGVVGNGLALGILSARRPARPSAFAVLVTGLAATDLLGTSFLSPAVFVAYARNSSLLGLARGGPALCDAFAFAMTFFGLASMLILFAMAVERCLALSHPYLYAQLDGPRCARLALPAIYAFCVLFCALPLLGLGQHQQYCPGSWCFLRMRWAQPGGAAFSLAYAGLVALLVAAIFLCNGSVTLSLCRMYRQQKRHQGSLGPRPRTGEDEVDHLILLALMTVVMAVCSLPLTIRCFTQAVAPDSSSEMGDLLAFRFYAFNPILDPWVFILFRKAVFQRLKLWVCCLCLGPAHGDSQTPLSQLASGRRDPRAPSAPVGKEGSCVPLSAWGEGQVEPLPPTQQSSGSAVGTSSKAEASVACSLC
Summary of the method: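 Human IP binding using hIP/293 membranes and ³H-iloprost.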

Mus musculus [5] = assay: Antiinflammatory activity against cigarette smoke-induced lung inflammation in BALB/c mouse assessed as reduction in bronchoalveolar lavage fluid macrophages at 50 mg/kg, po for 2 days; assay type: functional, organism-based; set-up: dose 50 mg/kg; summary of the method: as §2
[6] = biological target: Peroxisome proliferator-activated receptor gamma (Homo sapiens, UniProt P37231); assay: Inhibition of PPAR gamma
Chain of Peroxisome proliferator-activated receptor gamma (P37231 whole entry, looked up): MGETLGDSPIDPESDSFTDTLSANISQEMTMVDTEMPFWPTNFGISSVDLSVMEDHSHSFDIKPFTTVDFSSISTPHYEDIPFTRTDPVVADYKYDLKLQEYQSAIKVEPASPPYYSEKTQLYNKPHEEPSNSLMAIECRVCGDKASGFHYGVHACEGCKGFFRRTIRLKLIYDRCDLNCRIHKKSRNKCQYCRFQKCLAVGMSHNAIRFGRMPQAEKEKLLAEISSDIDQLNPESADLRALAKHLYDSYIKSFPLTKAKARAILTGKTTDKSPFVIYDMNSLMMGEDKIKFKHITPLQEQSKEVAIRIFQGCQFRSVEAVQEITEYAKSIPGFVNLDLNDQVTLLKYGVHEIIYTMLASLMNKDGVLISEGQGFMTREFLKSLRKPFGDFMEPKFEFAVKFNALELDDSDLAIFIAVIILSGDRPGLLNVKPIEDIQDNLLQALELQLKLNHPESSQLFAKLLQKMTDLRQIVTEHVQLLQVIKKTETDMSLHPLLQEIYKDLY

Cytochrome P450 1A2 = biological target: T2, Cytochrome P450 1A2 (Homo sapiens, UniProt P05177); assay: Inhibition of human CYP1A2; assay type: ADME
T2 sequence (P05177 whole entry): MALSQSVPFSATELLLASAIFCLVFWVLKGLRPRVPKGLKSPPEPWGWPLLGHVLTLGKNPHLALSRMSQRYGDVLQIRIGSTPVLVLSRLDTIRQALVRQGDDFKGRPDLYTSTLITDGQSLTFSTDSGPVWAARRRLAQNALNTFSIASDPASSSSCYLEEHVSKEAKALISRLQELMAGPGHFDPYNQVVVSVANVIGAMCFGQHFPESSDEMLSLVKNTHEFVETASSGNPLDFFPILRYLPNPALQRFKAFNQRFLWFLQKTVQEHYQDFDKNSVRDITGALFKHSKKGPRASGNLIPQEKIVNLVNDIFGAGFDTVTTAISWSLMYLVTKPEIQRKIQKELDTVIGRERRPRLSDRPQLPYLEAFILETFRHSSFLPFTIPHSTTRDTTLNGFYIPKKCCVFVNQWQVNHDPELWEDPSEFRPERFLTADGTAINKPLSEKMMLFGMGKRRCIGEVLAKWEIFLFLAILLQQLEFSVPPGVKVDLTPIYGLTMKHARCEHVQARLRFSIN

Mus musculus [7] = assay: Antiinflammatory activity against cigarette smoke-induced lung inflammation in BALB/c mouse assessed as reduction in bronchoalveolar lavage fluid lymphocytes at 50 mg/kg, po for 2 days; assay type: functional, organism-based; set-up: dose 50 mg/kg; summary of the method: as §2
[8] = biological target: Peroxisome proliferator-activated receptor delta (Homo sapiens, UniProt Q03181); assay: Inhibition of PPAR beta
Chain of Peroxisome proliferator-activated receptor delta (Q03181 whole entry, looked up): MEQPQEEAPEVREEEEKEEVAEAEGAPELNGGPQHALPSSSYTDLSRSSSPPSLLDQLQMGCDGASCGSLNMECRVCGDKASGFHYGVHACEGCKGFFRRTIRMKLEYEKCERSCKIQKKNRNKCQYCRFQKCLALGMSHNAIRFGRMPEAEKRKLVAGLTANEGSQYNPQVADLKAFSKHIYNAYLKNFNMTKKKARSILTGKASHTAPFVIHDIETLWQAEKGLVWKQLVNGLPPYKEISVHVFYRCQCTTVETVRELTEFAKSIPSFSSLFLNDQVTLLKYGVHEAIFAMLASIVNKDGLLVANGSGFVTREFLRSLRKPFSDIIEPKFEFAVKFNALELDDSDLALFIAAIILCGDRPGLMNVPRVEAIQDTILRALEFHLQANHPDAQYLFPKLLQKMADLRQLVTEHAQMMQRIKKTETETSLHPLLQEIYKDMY

hERG (KCNH2) = hERG (KCNH2) (Homo sapiens, UniProt Q12809); assay: Inhibition of human ERG at 10 uM by patch-clamp analysis
Chain of hERG (KCNH2) (Q12809 whole entry): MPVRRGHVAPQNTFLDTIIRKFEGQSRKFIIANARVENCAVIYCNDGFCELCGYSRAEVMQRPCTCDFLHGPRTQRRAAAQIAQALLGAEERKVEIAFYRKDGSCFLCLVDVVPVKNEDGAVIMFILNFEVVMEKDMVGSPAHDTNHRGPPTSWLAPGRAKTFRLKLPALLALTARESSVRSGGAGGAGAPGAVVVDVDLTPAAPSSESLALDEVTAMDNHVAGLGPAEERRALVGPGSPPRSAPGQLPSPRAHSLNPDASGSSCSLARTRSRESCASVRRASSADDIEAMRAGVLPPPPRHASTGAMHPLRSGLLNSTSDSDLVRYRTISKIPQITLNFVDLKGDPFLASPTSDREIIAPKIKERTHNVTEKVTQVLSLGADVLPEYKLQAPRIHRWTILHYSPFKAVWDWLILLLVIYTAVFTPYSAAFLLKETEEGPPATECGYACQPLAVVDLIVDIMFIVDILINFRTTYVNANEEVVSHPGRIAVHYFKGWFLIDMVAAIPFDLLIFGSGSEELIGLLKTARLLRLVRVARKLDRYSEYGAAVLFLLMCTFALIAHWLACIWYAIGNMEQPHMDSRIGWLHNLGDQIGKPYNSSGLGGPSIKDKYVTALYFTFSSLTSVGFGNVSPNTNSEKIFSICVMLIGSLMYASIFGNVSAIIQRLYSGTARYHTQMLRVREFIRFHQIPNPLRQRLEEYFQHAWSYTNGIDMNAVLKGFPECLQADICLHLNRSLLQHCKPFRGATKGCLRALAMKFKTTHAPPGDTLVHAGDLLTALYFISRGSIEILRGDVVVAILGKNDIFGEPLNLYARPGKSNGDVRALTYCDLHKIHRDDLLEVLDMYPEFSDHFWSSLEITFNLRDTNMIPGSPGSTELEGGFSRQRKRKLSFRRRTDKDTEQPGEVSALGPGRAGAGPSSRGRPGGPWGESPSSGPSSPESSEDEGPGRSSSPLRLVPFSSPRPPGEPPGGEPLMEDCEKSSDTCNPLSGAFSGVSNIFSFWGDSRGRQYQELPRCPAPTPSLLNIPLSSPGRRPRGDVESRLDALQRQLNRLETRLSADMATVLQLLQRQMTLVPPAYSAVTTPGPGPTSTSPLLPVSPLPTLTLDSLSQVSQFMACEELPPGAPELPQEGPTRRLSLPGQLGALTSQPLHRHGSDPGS

[9] = Half life in dog at 2.5 mg/kg, po or 2 mg/kg, iv; conditions: in vivo
[10] = biological target: T3, Prostaglandin G/H synthase 2 (Homo sapiens, UniProt P35354); assay: Inhibition of COX-2
T3 sequence (P35354 whole entry): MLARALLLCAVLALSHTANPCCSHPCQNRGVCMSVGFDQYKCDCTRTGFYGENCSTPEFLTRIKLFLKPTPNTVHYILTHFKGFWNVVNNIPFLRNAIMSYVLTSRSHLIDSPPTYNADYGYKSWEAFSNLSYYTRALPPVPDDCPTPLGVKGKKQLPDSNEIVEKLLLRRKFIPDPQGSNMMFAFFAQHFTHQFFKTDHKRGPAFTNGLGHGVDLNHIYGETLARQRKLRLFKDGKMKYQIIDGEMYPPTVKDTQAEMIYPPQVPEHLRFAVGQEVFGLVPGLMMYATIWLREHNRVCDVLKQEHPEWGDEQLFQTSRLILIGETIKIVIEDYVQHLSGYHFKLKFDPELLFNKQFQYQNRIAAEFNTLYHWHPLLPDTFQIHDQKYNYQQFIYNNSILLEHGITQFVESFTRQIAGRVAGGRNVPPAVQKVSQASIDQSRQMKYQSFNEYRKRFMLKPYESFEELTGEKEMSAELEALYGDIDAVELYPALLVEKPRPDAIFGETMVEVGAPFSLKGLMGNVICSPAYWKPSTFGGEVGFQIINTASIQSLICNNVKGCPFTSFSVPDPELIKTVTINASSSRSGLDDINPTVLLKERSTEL

[11] = Cmax in dog at 2.5 mg/kg, po or 2 mg/kg, iv; conditions: in vivo
Mus musculus [12] = assay: Antiinflammatory activity against cigarette smoke-induced lung inflammation in BALB/c mouse assessed as reduction in bronchoalveolar lavage fluid lymphocytes at 10 mg/kg, po for 2 days; assay type: functional, organism-based; set-up: dose 10 mg/kg; summary of the method: as §2
Mus musculus [13] = assay: Antiallergic activity in BALB/c mouse assessed as reduction in ovalbumin-induced increase in nasal sneezes at 10 mg/kg, po administered 21 to 25 days after ovalbumin challenge followed by intranasal ovalbumin challenge measured for 8 mins of post dose; assay type: functional, organism-based; set-up: dose 10 mg/kg
Cytochrome P450 2C9 = Cytochrome P450 2C9 (Homo sapiens, UniProt P11712); assay: Inhibition of human CYP2C9; assay type: ADME
Chain of Cytochrome P450 2C9 (P11712 whole entry): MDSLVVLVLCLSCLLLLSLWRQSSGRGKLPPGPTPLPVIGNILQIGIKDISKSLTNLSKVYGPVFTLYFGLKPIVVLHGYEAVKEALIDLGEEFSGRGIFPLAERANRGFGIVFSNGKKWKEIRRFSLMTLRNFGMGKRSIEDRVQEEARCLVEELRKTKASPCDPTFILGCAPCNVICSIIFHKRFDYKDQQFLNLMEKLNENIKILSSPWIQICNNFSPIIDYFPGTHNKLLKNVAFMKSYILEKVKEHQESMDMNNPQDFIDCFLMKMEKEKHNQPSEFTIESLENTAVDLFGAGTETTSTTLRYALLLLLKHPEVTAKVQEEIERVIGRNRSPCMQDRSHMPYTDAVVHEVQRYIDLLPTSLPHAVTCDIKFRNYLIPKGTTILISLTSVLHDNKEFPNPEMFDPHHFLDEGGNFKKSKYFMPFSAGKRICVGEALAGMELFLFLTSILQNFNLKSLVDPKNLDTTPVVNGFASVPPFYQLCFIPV

[14] = biological target: T4, Prostaglandin D2 receptor (Homo sapiens, UniProt Q13258); assay: Displacement of [3H]PGD2 from DP1 in human platelet membrane; assay type: cell membranes
T4 sequence (Q13258 whole entry): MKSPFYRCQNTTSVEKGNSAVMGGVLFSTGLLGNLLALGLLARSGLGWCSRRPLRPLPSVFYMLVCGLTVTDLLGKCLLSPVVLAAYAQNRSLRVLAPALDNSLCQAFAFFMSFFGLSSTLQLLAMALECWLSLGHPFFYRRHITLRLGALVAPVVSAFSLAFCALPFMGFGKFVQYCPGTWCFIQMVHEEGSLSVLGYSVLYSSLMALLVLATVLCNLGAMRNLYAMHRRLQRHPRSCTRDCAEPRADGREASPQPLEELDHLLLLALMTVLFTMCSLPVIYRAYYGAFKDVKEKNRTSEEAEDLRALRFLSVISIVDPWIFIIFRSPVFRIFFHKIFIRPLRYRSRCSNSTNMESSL
Summary of the method: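 Human DP₁ binding using ³H-PGD₂ and human platelet membranes.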

Mus musculus [15] = assay: Antiallergic activity in BALB/c mouse assessed as reduction in ovalbumin-induced increase in nasal rubs at 10 mg/kg, po administered 21 to 25 days after ovalbumin challenge followed by intranasal ovalbumin challenge measured for 8 mins of post dose; assay type: functional, organism-based; set-up: dose 10 mg/kg
Canis familiaris = assay: AUC in dog at 2.5 mg/kg, po or 2 mg/kg, iv; conditions: in vivo
Cytochrome P450 3A4 = Cytochrome P450 3A4 (Homo sapiens, UniProt P08684); assay: Inhibition of human CYP3A4; assay type: ADME
[16] = Clearance in dog at 2.5 mg/kg, po or 2 mg/kg, iv; conditions: in vivo
Cytochrome P450 2D6 = Cytochrome P450 2D6 (Homo sapiens, UniProt P10635); assay: Inhibition of human CYP2D6; assay type: ADME
Chain of Cytochrome P450 2D6 (P10635 whole entry): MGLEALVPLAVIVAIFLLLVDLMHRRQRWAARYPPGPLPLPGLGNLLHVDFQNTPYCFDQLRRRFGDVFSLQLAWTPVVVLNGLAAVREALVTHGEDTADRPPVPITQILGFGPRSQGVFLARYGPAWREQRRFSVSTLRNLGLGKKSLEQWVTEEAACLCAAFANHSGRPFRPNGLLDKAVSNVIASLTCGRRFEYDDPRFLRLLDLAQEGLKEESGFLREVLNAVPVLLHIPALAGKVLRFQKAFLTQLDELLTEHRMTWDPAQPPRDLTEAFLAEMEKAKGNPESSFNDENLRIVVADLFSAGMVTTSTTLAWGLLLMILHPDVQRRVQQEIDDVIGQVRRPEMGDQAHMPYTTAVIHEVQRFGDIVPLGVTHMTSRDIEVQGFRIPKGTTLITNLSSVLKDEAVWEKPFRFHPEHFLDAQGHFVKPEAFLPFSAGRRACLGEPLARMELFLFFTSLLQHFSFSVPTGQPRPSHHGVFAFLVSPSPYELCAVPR

[17] = biological target: Prostaglandin G/H synthase 1 (Homo sapiens, UniProt P23219); assay: Inhibition of COX-1
Chain of Prostaglandin G/H synthase 1 (P23219 whole entry): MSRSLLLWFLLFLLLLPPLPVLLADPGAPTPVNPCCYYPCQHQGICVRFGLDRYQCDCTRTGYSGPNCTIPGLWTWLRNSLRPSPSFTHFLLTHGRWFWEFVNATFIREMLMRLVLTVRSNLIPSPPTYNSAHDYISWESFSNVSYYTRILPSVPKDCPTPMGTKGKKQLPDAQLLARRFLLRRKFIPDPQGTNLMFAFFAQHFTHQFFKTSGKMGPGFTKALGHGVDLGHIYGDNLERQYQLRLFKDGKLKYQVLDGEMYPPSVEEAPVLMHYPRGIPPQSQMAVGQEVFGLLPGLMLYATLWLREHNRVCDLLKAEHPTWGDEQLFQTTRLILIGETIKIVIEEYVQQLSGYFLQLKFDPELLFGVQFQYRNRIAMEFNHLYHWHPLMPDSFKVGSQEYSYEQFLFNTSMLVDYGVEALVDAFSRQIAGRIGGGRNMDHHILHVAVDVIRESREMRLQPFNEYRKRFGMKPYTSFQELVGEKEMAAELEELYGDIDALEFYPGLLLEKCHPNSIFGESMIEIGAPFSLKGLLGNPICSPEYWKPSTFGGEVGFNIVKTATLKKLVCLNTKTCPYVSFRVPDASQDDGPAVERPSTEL

[18] = biological target: T5, Peroxisome proliferator-activated receptor alpha (Homo sapiens, UniProt Q07869); assay: Inhibition of PPAR alpha
T5 sequence (Q07869 whole entry): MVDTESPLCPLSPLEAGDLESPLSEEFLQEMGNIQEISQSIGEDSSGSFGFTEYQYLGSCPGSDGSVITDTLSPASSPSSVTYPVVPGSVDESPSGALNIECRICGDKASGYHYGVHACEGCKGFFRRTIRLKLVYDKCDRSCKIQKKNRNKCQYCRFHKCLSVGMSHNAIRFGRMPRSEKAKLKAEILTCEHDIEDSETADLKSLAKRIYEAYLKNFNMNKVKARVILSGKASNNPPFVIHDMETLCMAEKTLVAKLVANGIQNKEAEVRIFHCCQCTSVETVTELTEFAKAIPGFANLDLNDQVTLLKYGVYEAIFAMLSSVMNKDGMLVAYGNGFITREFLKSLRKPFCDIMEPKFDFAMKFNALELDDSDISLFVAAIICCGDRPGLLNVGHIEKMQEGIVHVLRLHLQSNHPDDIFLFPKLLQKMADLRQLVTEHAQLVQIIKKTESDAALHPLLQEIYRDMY

Mus musculus [19] = assay: Antiinflammatory activity against cigarette smoke-induced lung inflammation in BALB/c mouse assessed as reduction in bronchoalveolar lavage fluid neutrophils at 50 mg/kg, po for 2 days; assay type: functional, organism-based; set-up: dose 50 mg/kg; summary of the method: as §2
Thromboxane A2 receptor = biological target: T6, Thromboxane A2 receptor (Homo sapiens, UniProt P21731); assay: Displacement of [3H]SQ-29548 from TP receptor in human platelet membrane; assay type: cell membranes
T6 sequence (P21731 whole entry): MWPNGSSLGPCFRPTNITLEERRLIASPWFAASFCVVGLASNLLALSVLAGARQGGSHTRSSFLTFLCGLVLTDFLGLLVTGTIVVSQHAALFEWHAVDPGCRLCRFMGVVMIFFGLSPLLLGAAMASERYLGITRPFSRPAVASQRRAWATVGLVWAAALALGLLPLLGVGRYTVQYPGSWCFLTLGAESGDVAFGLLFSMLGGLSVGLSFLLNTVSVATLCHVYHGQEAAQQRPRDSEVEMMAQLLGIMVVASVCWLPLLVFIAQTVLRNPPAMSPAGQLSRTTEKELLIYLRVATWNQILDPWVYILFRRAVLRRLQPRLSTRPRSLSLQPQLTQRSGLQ
Summary of the method: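 Human TP binding using human platelet membranes and ³H-SQ-29548.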

SMILES: CCN(Cc1cc(NC(C)=O)ccc1-c1cc(CC(=O)O)ccc1OC)C(=O)OCc1ccccc1
- pIC50 [1]: 7.22
- pIC50 [2]: 8.15

SMILES: CCN(Cc1cc(C(=O)O)ccc1-c1cc(CC(=O)O)ccc1OC)C(=O)OCc1ccccc1
- pIC50 [1]: 6.60
- pIC50 [2]: 8.10

SMILES: CCN(Cc1cc(C(C)(C)O)ccc1-c1cc(CC(=O)O)ccc1OC)C(=O)OCc1ccccc1
- pIC50 [1]: 7.62
- pIC50 [2]: 7.92

SMILES: CCOc1ccc(-c2ccc(-c3cc(CC(=O)[O-])ccc3OC)c(CN(CC)C(=O)C3CC3)c2)cn1.[Na+]
- Activity (Mus musculus [3]): inactive
- pIC50 (Cytochrome P450 2C19): < 4.30
- Activity (Mus musculus [4]): Active
- pIC50 (Prostacyclin receptor): < 4.00
- Activity (Mus musculus [5]): Active
- pIC50 [6]: < 3.60
- pIC50 (Cytochrome P450 1A2): < 4.30
- Activity (Mus musculus [7]): Active
- pIC50 [8]: < 3.60
- pIC50 [1]: 7.51
- inhibition at 10 µM (hERG (KCNH2)): 11%
- half-life [9]: 6 h
- pIC50 [2]: 8.22
- pIC50 [10]: < 4.00
- Cmax [11]: 30 µM
- Activity (Mus musculus [12]): inactive
- Activity (Mus musculus [13]): Active
- pIC50 (Cytochrome P450 2C9): < 4.30
- pIC50 [14]: 4.57
- Activity (Mus musculus [15]): Active
- AUC (Canis familiaris): 87 µg/mL
- pIC50 (Cytochrome P450 3A4): < 4.30
- clearance [16]: 0.5 mL/min/kg
- pIC50 (Cytochrome P450 2D6): < 4.30
- pIC50 [17]: < 4.00
- pIC50 [18]: < 3.60
- Activity (Mus musculus [19]): Active
- pIC50 (Thromboxane A2 receptor): < 4.00

SMILES: CCN(Cc1cc(-c2ncc(OC)cn2)ccc1-c1cc(CC(=O)O)ccc1OC)C(=O)C1CC1
- pIC50 [1]: 6.97
- pIC50 [2]: 7.57

SMILES: CCN(Cc1cc(-c2cnn(C)c2)ccc1-c1cc(CC(=O)O)ccc1OC)C(=O)C1CC1
- pIC50 [1]: 7.43
- pIC50 [2]: 7.57
